# ChEMBL document CHEMBL1124223, “1-Substituted 7-[3-[(ethylamino)methyl]-1-pyrrolidinyl]-6,8- difluoro-1,4-dihydro-4-oxo-3-quinolinecarboxylic acids. New quantitative structure-activity relationships at N1 for the quinolone antibacterials” (1988)
# Experiments:
# Escherichia coli [1] = assay: Minimum inhibitory concentration against Escherichia coli (H560); format: functional
# Summary of the method: (§1)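 MICs were determined by standard microtitration against a panel of 11 bacterial strains. Aqueous stock solutions were prepared with 0.1 N sodium or potassium hydroxide.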
# Escherichia coli [2] = assay: Minimum inhibitory concentration against Escherichia coli (vogel); format: functional; summary of the method: as §1
# Enterobacter cloacae = assay: Minimum inhibitory concentration against Enterobacter cloacae. (MA2446).; format: functional
# [3] = biological target: DNA gyrase (Escherichia coli) (UniProt P0AES6+P0AES4); assay: Concentration required for 50% inhibition of gyrase.; format: protein-complex assay
# Summary of the method: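 DNA gyrase inhibition: the drug concentration (µg/mL) giving 50% inhibition (I50) was recorded, along with the lowest concentration inducing gyrase-mediated DNA cleavage. Data come from duplicate experiments with ±50% reproducibility.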
# Klebsiella pneumoniae = assay: Minimum inhibitory concentration against Klebsiella pneumoniae (MGH-2); format: functional; summary of the method: as §1
# Mus musculus [4] = assay: In vivo activity against Pseudomonas aeruginosa (po); format: functional; details: read-out: PD50
# Summary of the method: (§2)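 Median protective dose (PD50, mg/kg) measured in acute, lethal, systemic infections in female Charles River CD-1 mice. A single dose of compound was given at the time of bacterial challenge. Aqueous stock solutions were made with 0.1 N sodium or potassium hydroxide.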
# Mus musculus [5] = assay: In vivo activity against Pseudomonas aeruginosa (sc); format: functional; details: read-out: PD50; summary of the method: as §2
# Mus musculus [6] = assay: In vivo activity against Streptococcus pneumoniae (po); format: functional; details: read-out: PD50; summary of the method: as §2
# Mus musculus [7] = assay: In vivo activity against Streptococcus pneumoniae (sc); format: functional; details: read-out: PD50; summary of the method: as §2
# Mus musculus [8] = assay: In vivo activity against Streptococcus pyogenes (po); format: functional; details: read-out: PD50; summary of the method: as §2
# Mus musculus [9] = assay: In vivo activity against Streptococcus pyogenes (sc); format: functional; details: read-out: PD50; summary of the method: as §2
# Mus musculus [10] = assay: In vivo activity against Escherichia coli (po); format: functional; details: read-out: PD50; summary of the method: as §2
# Pseudomonas aeruginosa = assay: Minimum inhibitory concentration against Pseudomonas aeruginosa. (UI-18); format: functional; summary of the method: as §1
# Providencia rettgeri = assay: Minimum inhibitory concentration against Providencia rettgeri. (M1771); format: functional; summary of the method: as §1
# Streptococcus pyogenes = assay: Minimum inhibitory concentration against Streptococcus pyogenes (C203).; format: functional; summary of the method: as §1
# Staphylococcus aureus [11] = assay: Minimum inhibitory concentration against Staphylococcus aureus (H-228).; format: functional; summary of the method: as §1
# Staphylococcus aureus [12] = assay: Minimum inhibitory concentration against Staphylococcus aureus (UC76).; format: functional; summary of the method: as §1
# Streptococcus pneumoniae = assay: Minimum inhibitory concentration against Streptococcus pneumoniae (SV-1).; format: functional; summary of the method: as §1
# Enterobacter [13] = assay: Minimum inhibitory concentration against gram-negative enterobacteriaceae.; format: functional
# Summary of the method: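 This value is the geometric mean of microtitration MICs for the Gram-negative Enterobacteriaceae strains in the 11-organism panel. Aqueous stocks were prepared in 0.1 N sodium or potassium hydroxide.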
# Mus musculus [14] = assay: In vivo activity against Escherichia coli (sc); format: functional; details: read-out: PD50; summary of the method: as §2
# Enterococcus faecalis = assay: Minimum inhibitory concentration against Streptococcus faecalis (MGH-2).; format: functional; summary of the method: as §1
# Escherichia coli [15] = assay: Potency against Escherichia coli (H560); format: functional
# Escherichia coli [16] = assay: Potency against Gram-negative mean; format: functional
# Enterobacter [17] = assay: Minimum inhibitory concentration as geometric mean calculated for the gram-negative enterobacteriaceae.; format: functional
# Summary of the method: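 MICs were determined by standard microtitration. The value is the geometric mean of the MICs across the Gram-negative Enterobacteriaceae strains in the test panel.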
SMILES,MIC (Escherichia coli [1]),MIC (Escherichia coli [2]),MIC (Enterobacter cloacae),IC50 [3],MIC (Klebsiella pneumoniae),ED50 (Mus musculus [4]),ED50 (Mus musculus [5]),ED50 (Mus musculus [6]),ED50 (Mus musculus [7]),ED50 (Mus musculus [8]),ED50 (Mus musculus [9]),ED50 (Mus musculus [10]),MIC (Pseudomonas aeruginosa),MIC (Providencia rettgeri),MIC (Streptococcus pyogenes),MIC (Staphylococcus aureus [11]),MIC (Staphylococcus aureus [12]),MIC (Streptococcus pneumoniae),MIC (Enterobacter [13]),MIC (Enterococcus faecalis),also measured
CCNCC1CCN(c2c(F)cc3c(=O)c(C(=O)O)cn(C4CC4)c3c2F)C1 (stereo unspecified) [PD-117558],0.013 µg/mL,0.05 µg/mL,0.1 µg/mL,1.4 µg/mL,0.05 µg/mL,40 mg/kg,13 mg/kg,3 mg/kg,2 mg/kg,2 mg/kg,0.5 mg/kg,4 mg/kg,0.4 µg/mL,0.2 µg/mL,0.025 µg/mL,0.05 µg/mL,0.006 µg/mL,0.025 µg/mL,0.06 µg/mL,0.025 µg/mL,ED50 (Mus musculus [14]): 1 mg/kg
CCNCC1CCN(c2c(F)cc3c(=O)c(C(=O)O)cn(CC)c3c2F)C1 (stereo unspecified) [MERAFLOXACIN],0.1 µg/mL,0.1 µg/mL,0.2 µg/mL,,0.2 µg/mL,> 200 mg/kg,76 mg/kg,20 mg/kg,4 mg/kg,9 mg/kg,3 mg/kg,12 mg/kg,1.6 µg/mL,0.4 µg/mL,0.1 µg/mL,0.1 µg/mL,0.05 µg/mL,0.1 µg/mL,0.17 µg/mL,0.1 µg/mL,Log (Escherichia coli [15]): 6.59 1/M MIC; Log (Escherichia coli [16]): 6.35 1/M MIC; ED50 (Mus musculus [14]): 2 mg/kg
CN1CCN(c2cc3c(cc2F)c(=O)c(C(=O)O)cn3-c2ccc(F)cc2)CC1 [DIFLOXACIN],0.05 µg/mL,0.4 µg/mL,0.8 µg/mL,,0.4 µg/mL,14 mg/kg,14 mg/kg,16 mg/kg,13 mg/kg,7 mg/kg,7 mg/kg,2 mg/kg,0.8 µg/mL,1.6 µg/mL,1.6 µg/mL,1.6 µg/mL,0.4 µg/mL,1.6 µg/mL,0.4 µg/mL,3.1 µg/mL,ED50 (Mus musculus [14]): 2 mg/kg
CCNCC1CCN(c2c(F)cc3c(=O)c(C(=O)O)cn(C)c3c2F)C1 (stereo unspecified),0.1 µg/mL,0.4 µg/mL,1.6 µg/mL,7.5 µg/mL,0.4 µg/mL,,,,,,,,1.6 µg/mL,1.6 µg/mL,0.4 µg/mL,1.6 µg/mL,0.2 µg/mL,0.4 µg/mL,0.53 µg/mL,1.6 µg/mL,
CCNCC1CCN(c2c(F)cc3c(=O)c(C(=O)O)cn(NC)c3c2F)C1 (stereo unspecified),0.2 µg/mL,0.2 µg/mL,0.2 µg/mL,27 µg/mL,0.2 µg/mL,,,,,,,,0.8 µg/mL,1.6 µg/mL,0.2 µg/mL,0.4 µg/mL,0.2 µg/mL,0.1 µg/mL,0.3 µg/mL,0.4 µg/mL,
O=C(O)c1cn(C2CC2)c2cc(N3CCNCC3)c(F)cc2c1=O [CIPROFLOXACIN],0.025 µg/mL,,,,0.1 µg/mL,25 mg/kg,5 mg/kg,> 100 mg/kg,29 mg/kg,> 100 mg/kg,20 mg/kg,1 mg/kg,0.4 µg/mL,0.1 µg/mL,0.8 µg/mL,3.1 µg/mL,0.2 µg/mL,1.6 µg/mL,0.06 µg/mL,0.8 µg/mL,ED50 (Mus musculus [14]): 0.3 mg/kg
CCNCC1CCN(c2c(F)cc3c(=O)c(C(=O)O)cn(C(C)C)c3c2F)C1 (stereo unspecified),0.2 µg/mL,0.8 µg/mL,1.6 µg/mL,28 µg/mL,0.8 µg/mL,,,,,,,,12.5 µg/mL,6.3 µg/mL,0.2 µg/mL,0.4 µg/mL,0.2 µg/mL,0.8 µg/mL,1.05 µg/mL,1.6 µg/mL,
CCNCC1CCN(c2c(F)cc3c(=O)c(C(=O)O)cn(OC)c3c2F)C1 (stereo unspecified),0.4 µg/mL,0.4 µg/mL,0.4 µg/mL,27 µg/mL,0.2 µg/mL,,,,,,,,6.3 µg/mL,1.6 µg/mL,0.8 µg/mL,0.8 µg/mL,0.2 µg/mL,0.8 µg/mL,0.46 µg/mL,0.8 µg/mL,
CCn1cc(C(=O)O)c(=O)c2cc(F)c(N3CCNCC3)cc21 [NORFLOXACIN],0.1 µg/mL,0.025 µg/mL,0.1 µg/mL,,0.05 µg/mL,76 mg/kg,11 mg/kg,> 100 mg/kg,> 100 mg/kg,> 100 mg/kg,45 mg/kg,4 mg/kg,0.2 µg/mL,0.05 µg/mL,0.8 µg/mL,0.8 µg/mL,0.05 µg/mL,1.6 µg/mL,,1.6 µg/mL,MIC (Enterobacter [17]): 0.06 µg/mL; ED50 (Mus musculus [14]): 0.6 mg/kg
CCNCC1CCN(c2c(F)cc3c(=O)c(C(=O)O)cn(CC(F)(F)F)c3c2F)C1 (stereo unspecified),0.4 µg/mL,0.8 µg/mL,1.6 µg/mL,26 µg/mL,0.8 µg/mL,,,,,,,,6.3 µg/mL,3.1 µg/mL,0.4 µg/mL,0.4 µg/mL,0.1 µg/mL,0.4 µg/mL,1.05 µg/mL,0.2 µg/mL,
